{
  "source": "ChEMBL document CHEMBL3763066",
  "about": "“Potent μ-Opioid Receptor Agonists from Cyclic Peptides Tyr-c[D-Lys-Xxx-Tyr-Gly]: Synthesis, Biological, and Structural Evaluation” (J Med Chem, 2016)",
  "key": {"Mu-type opioid receptor [1]": {"molecular_target": "Mu-type opioid receptor (Rattus norvegicus, UniProt P33535)", "sequence (P33535 whole entry)": "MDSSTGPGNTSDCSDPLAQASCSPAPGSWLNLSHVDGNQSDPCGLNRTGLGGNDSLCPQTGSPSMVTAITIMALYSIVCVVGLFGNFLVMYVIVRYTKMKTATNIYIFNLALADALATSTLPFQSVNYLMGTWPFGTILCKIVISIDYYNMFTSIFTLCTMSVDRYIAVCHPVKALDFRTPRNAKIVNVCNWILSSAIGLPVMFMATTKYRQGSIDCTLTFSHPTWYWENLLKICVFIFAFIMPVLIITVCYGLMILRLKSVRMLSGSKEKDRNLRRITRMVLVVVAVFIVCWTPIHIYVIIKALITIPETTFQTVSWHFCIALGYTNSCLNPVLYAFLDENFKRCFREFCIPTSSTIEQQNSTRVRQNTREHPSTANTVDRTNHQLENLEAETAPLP", "assay": "Displacement of [3H]DAMGO from rat cortical MOR by liquid scintillation counting method"}, "[2]": {"molecular_target": "Kappa-type opioid receptor (Cavia porcellus, UniProt P41144)", "sequence (P41144 whole entry)": "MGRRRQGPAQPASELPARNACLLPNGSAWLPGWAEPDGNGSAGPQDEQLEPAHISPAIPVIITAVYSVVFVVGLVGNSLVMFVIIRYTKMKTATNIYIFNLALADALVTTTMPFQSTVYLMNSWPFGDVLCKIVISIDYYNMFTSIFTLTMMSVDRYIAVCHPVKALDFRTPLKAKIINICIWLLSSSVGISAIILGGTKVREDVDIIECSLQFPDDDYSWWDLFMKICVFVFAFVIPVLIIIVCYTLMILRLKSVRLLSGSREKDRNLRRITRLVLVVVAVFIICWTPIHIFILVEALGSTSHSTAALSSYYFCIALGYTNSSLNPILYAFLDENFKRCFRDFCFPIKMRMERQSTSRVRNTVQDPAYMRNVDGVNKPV", "assay": "Displacement of [3H]U69,593 from guinea pig KOR after 2 hrs by liquid scintillation counting method"}, "[3]": {"molecular_target": "Delta-type opioid receptor (Rattus norvegicus, UniProt P33533)", "sequence (P33533 whole entry)": "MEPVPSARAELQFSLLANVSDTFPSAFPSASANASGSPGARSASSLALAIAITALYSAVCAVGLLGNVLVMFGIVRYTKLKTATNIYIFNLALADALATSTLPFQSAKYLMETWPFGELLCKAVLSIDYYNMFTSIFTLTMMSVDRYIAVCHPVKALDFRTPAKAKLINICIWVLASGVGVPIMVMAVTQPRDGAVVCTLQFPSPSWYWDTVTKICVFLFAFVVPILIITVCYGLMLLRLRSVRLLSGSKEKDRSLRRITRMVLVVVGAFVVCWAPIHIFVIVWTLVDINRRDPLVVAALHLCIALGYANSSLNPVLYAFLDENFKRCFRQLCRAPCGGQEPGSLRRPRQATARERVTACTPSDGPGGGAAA", "assay": "Displacement of [3H]DPDPE from rat cortical DOR after […] by liquid scintillation counting method"}, "[4]": {"assay": "Selectivity ratio of Ki for guinea pig KOR to Ki for rat cortical MOR", "procedure,_shortened": "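KOR: guinea pig cortex and cerebellum membranes in 50 mM Tris pH 7.4, 10 mM MgCl2, 200 μM PMSF, with 2 nM [3H]U69,593, 2 h at 25 °C; U50,488 defined nonspecific binding. […] Both used GF/B filtration and scintillation counting. The ratio is Ki(KOR)/Ki(MOR).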"}, "Rattus norvegicus": {"organism": "Rattus norvegicus", "assay": "Selectivity ratio of Ki for rat cortical DOR to Ki for rat cortical MOR"}, "Mu-type opioid receptor [5]": {"molecular_target": "T1, Mu-type opioid receptor (Homo sapiens, UniProt P35372)", "T1 sequence (P35372 whole entry)": "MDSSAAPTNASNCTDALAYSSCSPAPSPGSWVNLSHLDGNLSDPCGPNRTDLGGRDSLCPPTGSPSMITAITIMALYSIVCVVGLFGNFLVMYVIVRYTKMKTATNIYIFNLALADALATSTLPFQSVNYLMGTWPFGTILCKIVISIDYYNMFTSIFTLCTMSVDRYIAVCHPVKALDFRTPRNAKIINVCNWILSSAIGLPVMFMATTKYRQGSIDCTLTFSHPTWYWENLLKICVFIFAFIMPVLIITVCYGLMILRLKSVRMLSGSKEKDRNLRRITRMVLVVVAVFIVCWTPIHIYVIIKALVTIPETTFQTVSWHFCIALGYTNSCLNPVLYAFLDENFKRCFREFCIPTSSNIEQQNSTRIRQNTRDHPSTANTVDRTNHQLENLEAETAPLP", "type": "cell-based, CHO"}, "Mu-type opioid receptor [6]": {"molecular_target": "T1, Mu-type opioid receptor", "assay": "Potency index, ratio of morphine EC50 to compound EC50 for human MOR", "procedure,_shortened": "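CHO cells expressing human MOR were seeded 1 day before the assay. Cells were loaded with membrane-potential blue dye in HBSS/20 mM HEPES pH 7.4 for 45 min at 37 °C, then compound was added. Fluorescence (ex 530, em 550–565 nm) was read every 3 s for 60 s, taking maximum minus minimum response. The index is morphine EC50 divided by compound EC50.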"}},
  "note": "Where a SMILES comes first, the peptide text is derived from it. Bridges are numbered along the chain shown (N, C = ends). [ ]: non-standard residue; d: D form. 2Abz = Nc1ccccc1C(=O)O; Dap = NC[C@H](N)C(=O)O",
  "data": [
    {"smiles": "N[C@@H](Cc1ccc(O)cc1)C(=O)N[C@@H]1CCCCNC(=O)CNC(=O)[C@H](Cc2ccc(O)cc2)NC(=O)[C@H](Cc2ccccc2)NC1=O", "values": [
      {"measurement": "Ki", "setting": "Mu-type opioid receptor [1]", "value": 0.99, "unit": "nM"},
      {"measurement": "Ki", "setting": "[2]", "value": 4450, "unit": "nM"},
      {"measurement": "Ki", "setting": "[3]", "value": 39, "unit": "nM"},
      {"measurement": "Ratio Ki", "setting": "[4]", "value": 4520},
      {"measurement": "Ratio Ki", "setting": "Rattus norvegicus", "value": 39},
      {"measurement": "IC50", "setting": "Mu-type opioid receptor [5]", "value": 2.3, "unit": "nM"},
      {"measurement": "Ratio EC50", "setting": "Mu-type opioid receptor [6]", "value": 3}
    ]},
    {"smiles": "N=C(N)NCCC[C@@H]1NC(=O)[C@H](NC(=O)[C@@H](N)Cc2ccc(O)cc2)CCCCNC(=O)CNC(=O)[C@H](Cc2ccc(O)cc2)NC1=O", "values": [
      {"measurement": "Ki", "setting": "Mu-type opioid receptor [1]", "value": 17.4, "unit": "nM"},
      {"measurement": "Ki", "setting": "[2]", "value": 8530, "unit": "nM"},
      {"measurement": "Ki", "setting": "[3]", "value": "> 10000", "unit": "nM"},
      {"measurement": "Ratio Ki", "setting": "[4]", "value": 406},
      {"measurement": "Ratio Ki", "setting": "Rattus norvegicus", "value": "> 805"},
      {"measurement": "IC50", "setting": "Mu-type opioid receptor [5]", "value": 131, "unit": "nM"}
    ]},
    {"smiles": "NC(=O)NCCC[C@@H]1NC(=O)[C@H](NC(=O)[C@@H](N)Cc2ccc(O)cc2)CCCCNC(=O)CNC(=O)[C@H](Cc2ccc(O)cc2)NC1=O", "values": [
      {"measurement": "Ki", "setting": "Mu-type opioid receptor [1]", "value": 9.04, "unit": "nM"},
      {"measurement": "Ki", "setting": "[2]", "value": 8430, "unit": "nM"},
      {"measurement": "Ki", "setting": "[3]", "value": 3320, "unit": "nM"},
      {"measurement": "Ratio Ki", "setting": "[4]", "value": 760},
      {"measurement": "Ratio Ki", "setting": "Rattus norvegicus", "value": 367},
      {"measurement": "IC50", "setting": "Mu-type opioid receptor [5]", "value": 66.9, "unit": "nM"}
    ]},
    {"smiles": "Nc1ccccc1C(=O)NC[C@@H]1NC(=O)[C@H](NC(=O)[C@@H](N)Cc2ccc(O)cc2)CCCCNC(=O)CNC(=O)[C@H](Cc2ccc(O)cc2)NC1=O", "note": "(H-Y[dK][Dap](2Abz)YG; lactam 2-C)", "values": [
      {"measurement": "Ki", "setting": "[2]", "value": 3230, "unit": "nM"},
      {"measurement": "Ratio Ki", "setting": "[4]", "value": 231},
      {"measurement": "Ratio Ki", "setting": "Rattus norvegicus", "value": 62}
    ]},
    {"smiles": "N[C@@H](Cc1ccc(O)cc1)C(=O)N[C@@H]1CCCCNC(=O)CNC(=O)[C@H](Cc2ccc(O)cc2)NC(=O)[C@H](Cc2ccc(O)cc2)NC1=O", "values": [
      {"measurement": "Ki", "setting": "Mu-type opioid receptor [1]", "value": 114, "unit": "nM"},
      {"measurement": "Ki", "setting": "[2]", "value": "> 10000", "unit": "nM"},
      {"measurement": "Ki", "setting": "[3]", "value": 171, "unit": "nM"},
      {"measurement": "Ratio Ki", "setting": "[4]", "value": "> 324"},
      {"measurement": "Ratio Ki", "setting": "Rattus norvegicus", "value": 1.5},
      {"measurement": "IC50", "setting": "Mu-type opioid receptor [5]", "value": 70.4, "unit": "nM"}
    ]},
    {"smiles": "N[C@@H](Cc1ccc(O)cc1)C(=O)N[C@@H]1CCCCNC(=O)CNC(=O)[C@H](Cc2ccc(O)cc2)NC(=O)[C@H](Cc2ccncc2)NC1=O", "values": [
      {"measurement": "Ki", "setting": "Mu-type opioid receptor [1]", "value": 9.21, "unit": "nM"},
      {"measurement": "Ki", "setting": "[2]", "value": "> 10000", "unit": "nM"},
      {"measurement": "Ki", "setting": "[3]", "value": 2270, "unit": "nM"},
      {"measurement": "Ratio Ki", "setting": "[4]", "value": 1100},
      {"measurement": "Ratio Ki", "setting": "Rattus norvegicus", "value": 247},
      {"measurement": "IC50", "setting": "Mu-type opioid receptor [5]", "value": 32, "unit": "nM"}
    ]},
    {"smiles": "N[C@@H](Cc1ccc(O)cc1)C(=O)N[C@@H]1CCCCNC(=O)CNC(=O)[C@H](Cc2ccc(O)cc2)NC(=O)[C@H](Cc2c[nH]c3ccccc23)NC1=O", "values": [
      {"measurement": "Ki", "setting": "Mu-type opioid receptor [1]", "value": 1.99, "unit": "nM"},
      {"measurement": "Ki", "setting": "[2]", "value": 8160, "unit": "nM"},
      {"measurement": "Ki", "setting": "[3]", "value": 99, "unit": "nM"},
      {"measurement": "Ratio Ki", "setting": "[4]", "value": 2940},
      {"measurement": "Ratio Ki", "setting": "Rattus norvegicus", "value": 50},
      {"measurement": "IC50", "setting": "Mu-type opioid receptor [5]", "value": 24, "unit": "nM"}
    ]},
    {"smiles": "N[C@@H](Cc1ccc(O)cc1)C(=O)N[C@@H]1CCCCNC(=O)CNC(=O)[C@H](Cc2ccc(O)cc2)NC(=O)[C@H](Cc2cccnc2)NC1=O", "values": [
      {"measurement": "Ki", "setting": "Mu-type opioid receptor [1]", "value": 1.95, "unit": "nM"},
      {"measurement": "Ki", "setting": "[2]", "value": 5330, "unit": "nM"},
      {"measurement": "Ki", "setting": "[3]", "value": 1280, "unit": "nM"},
      {"measurement": "Ratio Ki", "setting": "[4]", "value": 1320},
      {"measurement": "Ratio Ki", "setting": "Rattus norvegicus", "value": 658},
      {"measurement": "IC50", "setting": "Mu-type opioid receptor [5]", "value": 11.1, "unit": "nM"}
    ]}
  ]
}
